Measured values taken from publication PMC6815762 (Drug Design, Development and Therapy, 2019).
Each block holds one molecule with its values, some of them ahead of it. Peptide text beside a SMILES is read from it.

Legend:
integrin αvβ3 [1] = target: integrin αvβ3 (Homo sapiens, UniProt P05106+P06756); assay: Determination of the dissociation constant by ELISA; assay type: binding
Summary of the method: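 Solution-phase ELISA after Friguet. Integrin αvβ3 (serial, 0.5–32 nM) was equilibrated with test peptide (0.5 nM) for 4 hrs at 37°C. The mixture was moved to wells precoated with anti-integrin αvβ3 antibody (1:50) for 1 hr at room temperature, washed, and bound complexes detected by ELISA. Absorbance was taken without receptor (A0) and at each receptor concentration (A). Run in triplicate; Kd from one-site specific binding nonlinear regression.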

hCMEC/D3 cells [2] = assay: Cell proliferation assay; assay type: cell-based, human; settings: 48 hr incubation, MTT, 570 nm, p > 0.05
hCMEC/D3 cells [3] = assay: Tube formation assay on Matrigel; assay type: cell-based, human; settings: VEGF 10 ng/mL, positive control, 12 hr
integrin αvβ3 [4] = target: integrin αvβ3 (UniProt P06756); assay: ELISA
Chain of integrin αvβ3 (UniProt P06756) (P06756 31-1048, chain 1 of 2): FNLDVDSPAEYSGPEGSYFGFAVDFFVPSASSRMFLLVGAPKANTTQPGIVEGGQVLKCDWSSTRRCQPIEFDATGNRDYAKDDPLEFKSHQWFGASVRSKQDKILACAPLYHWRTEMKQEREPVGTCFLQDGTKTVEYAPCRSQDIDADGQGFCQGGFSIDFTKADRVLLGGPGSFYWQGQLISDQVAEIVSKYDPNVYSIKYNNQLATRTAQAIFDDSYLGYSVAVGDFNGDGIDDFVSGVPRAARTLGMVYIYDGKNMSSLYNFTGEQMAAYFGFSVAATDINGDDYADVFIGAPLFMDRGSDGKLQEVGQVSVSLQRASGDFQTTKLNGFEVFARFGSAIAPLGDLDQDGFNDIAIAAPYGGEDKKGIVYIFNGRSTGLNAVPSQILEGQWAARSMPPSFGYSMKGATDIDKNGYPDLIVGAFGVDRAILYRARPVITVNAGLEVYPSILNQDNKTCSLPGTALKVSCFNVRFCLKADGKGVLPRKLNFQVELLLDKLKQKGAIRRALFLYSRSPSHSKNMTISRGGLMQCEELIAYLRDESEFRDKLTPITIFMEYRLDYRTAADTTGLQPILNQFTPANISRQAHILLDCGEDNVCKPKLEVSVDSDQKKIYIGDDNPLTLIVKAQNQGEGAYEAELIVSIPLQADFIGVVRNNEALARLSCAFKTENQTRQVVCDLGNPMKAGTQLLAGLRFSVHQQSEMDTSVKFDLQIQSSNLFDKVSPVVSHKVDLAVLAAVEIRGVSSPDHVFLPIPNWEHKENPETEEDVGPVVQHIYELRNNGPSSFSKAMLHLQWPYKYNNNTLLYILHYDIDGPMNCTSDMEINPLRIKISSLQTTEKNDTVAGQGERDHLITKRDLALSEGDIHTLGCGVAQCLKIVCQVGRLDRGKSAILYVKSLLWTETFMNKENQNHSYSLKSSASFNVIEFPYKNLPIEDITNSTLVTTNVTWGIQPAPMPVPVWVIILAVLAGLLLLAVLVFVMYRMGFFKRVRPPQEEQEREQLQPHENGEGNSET
Chain of integrin αvβ3 (UniProt P06756) (P05106 27-788, chain 2 of 2, further chain): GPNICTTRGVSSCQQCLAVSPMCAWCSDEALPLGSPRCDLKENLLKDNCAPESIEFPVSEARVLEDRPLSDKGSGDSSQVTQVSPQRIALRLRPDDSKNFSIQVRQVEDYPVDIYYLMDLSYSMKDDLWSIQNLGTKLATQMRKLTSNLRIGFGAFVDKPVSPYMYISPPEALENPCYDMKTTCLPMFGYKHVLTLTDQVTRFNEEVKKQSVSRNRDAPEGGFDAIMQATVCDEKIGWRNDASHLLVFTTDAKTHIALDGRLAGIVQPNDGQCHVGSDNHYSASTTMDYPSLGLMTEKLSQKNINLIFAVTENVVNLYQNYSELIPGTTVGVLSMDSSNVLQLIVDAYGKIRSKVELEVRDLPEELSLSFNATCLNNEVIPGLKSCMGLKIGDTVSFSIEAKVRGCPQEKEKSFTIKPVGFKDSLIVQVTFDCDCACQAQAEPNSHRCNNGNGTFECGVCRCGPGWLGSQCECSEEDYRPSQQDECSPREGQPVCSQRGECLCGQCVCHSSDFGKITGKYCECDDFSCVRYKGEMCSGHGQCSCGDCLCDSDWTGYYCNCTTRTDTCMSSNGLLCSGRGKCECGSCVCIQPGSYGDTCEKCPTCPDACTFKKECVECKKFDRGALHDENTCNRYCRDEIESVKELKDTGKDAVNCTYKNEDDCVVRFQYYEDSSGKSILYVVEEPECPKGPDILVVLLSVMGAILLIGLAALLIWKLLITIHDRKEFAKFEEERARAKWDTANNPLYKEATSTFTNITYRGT

Chain of integrin αvβ3 (Homo sapiens, UniProt P05106+P06756) (P06756 31-1048): as the sequence (P06756 31-1048, chain 1 of 2) above
Chain of integrin αvβ3 (Homo sapiens, UniProt P05106+P06756) (P05106 27-788): as the sequence (P05106 27-788, chain 2 of 2, further chain) above

Molecule: N=C(N)NCCC[C@H](NC(=O)[C@@H]1CCCN1C(=O)[C@H](Cc1c[nH]c2ccccc12)NC(=O)[C@H](CCCNC(=N)N)NC(=O)[C@H](Cc1ccccc1)NC(=O)[C@H](CC(=O)O)NC(=O)CNC(=O)[C@@H](N)CCCNC(=N)N)C(=O)O [GCPF] (H-RGDFRWPR-OH)
Kd (integrin αvβ3 [1]): 2.41 ± 0.455 nM | proliferation inhibition rate (hCMEC/D3 cells [2]; 1 μg/mL): 0.15% | proliferation inhibition rate (hCMEC/D3 cells [2]; 10 μg/mL): 13.49% | proliferation inhibition rate (hCMEC/D3 cells [2]; 100 μg/mL): 3.90% | proliferation inhibition rate (hCMEC/D3 cells [2]; 1000 μg/mL): 1.98%

Molecule: VEGF
tube formation, result in words (hCMEC/D3 cells [3]): the tube-like structures were developed from clear elongated cell bodies, which connected to form a polygon network

Kd (integrin αvβ3 [4]): 2.41 nM
Molecule: RGDFRWPR [GCPF peptide]
